Measurements as given in ChEMBL document CHEMBL1649117, “GRL-02031, a novel nonpeptidic protease inhibitor (PI) containing a stereochemically defined fused cyclopentanyltetrahydrofuran potent against multi-PI-resistant human immunodeficiency virus type 1 in vitro” (Antimicrob Agents Chemother, 2009).

Key:
[1] = tested on: Human immunodeficiency virus 1; assay: Antiviral activity against HIV1 MM harboring L10I/K43T/M46L/I54V/L63P/A71V/V82A/L90M/Q92K in protease encoding region infected in human PHA-PBC assessed as inhibition of p24 Gag protein production by ELISA; type: functional, organism-based; conditions: Human immunodeficiency virus 1, MM
Outline: (§1)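 Phytohemagglutinin-stimulated PBMs (10^6/ml) infected with 50 TCID50s of each primary isolate, cultured with or without drug in 10-fold serial dilutions. On day 7, supernatant p24 Gag was measured by automated chemiluminescent enzyme immunoassay. […] Triplicate.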

[2] = tested on: Human immunodeficiency virus 1; assay: Ratio of EC50 for HIV1 NL4-3 harboring L10F/L33F/M46I/I47V/Q58E/V82I/I84V/I85V amino acid substitution in protease encoding region to EC50 for HIV1 NL4-3; type: functional
Outline: (§2)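 MT-4 cells (10^5/ml) infected with 100 TCID50s of PI-selected HIV-1NL4-3 variants or the parental strain, with or without serial drug concentrations, at 37°C. Day 7 supernatant p24 Gag measured by chemiluminescent enzyme immunoassay. […] Triplicate. Ratio is variant EC50 over wild-type EC50.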

[3] = tested on: Human immunodeficiency virus 1; assay: Antiviral activity against HIV1 B harboring L10I/I15V/E35D/N37E/K45R/I54V/L63P/A71V/V82T/L90M/I93L/C95F in protease encoding region infected in human PHA-PBC assessed as inhibition of p24 Gag protein production by ELISA; type: functional, organism-based; conditions: Human immunodeficiency virus 1, B; outline: as §1
[4] = tested on: Human immunodeficiency virus; assay: Antiviral activity against HIV1 LAI infected in human MT2 cells after 7 days by MTT assay; type: functional, organism-based; conditions: Human immunodeficiency virus 1, LAI, MT2, 168 h
[5] = tested on: Human immunodeficiency virus 1; assay: Antiviral activity against HIV1 MOKW infected in human PHA-PBC assessed as inhibition of p24 Gag protein production by ELISA; type: functional, organism-based; conditions: Human immunodeficiency virus 1, MOKW; outline: as §1
[6] = tested on: Human immunodeficiency virus 1; assay: Antiviral activity against HIV1 NL4-3 harboring L10F/M46I/I54V/V82A amino acid substitution in protease encoding region infected in human MT4 cells assessed as inhibition of p24 Gag protein production selected at 1 uM of Lopinavir by ELISA; type: functional, organism-based; conditions: Human immunodeficiency virus 1, NL4-3, MT4
Outline: (§3)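 Cell-free passage used day-7 supernatants. Variants were then tested in MT-4 cells (10^5/ml) with 100 TCID50s, with or without drug, at 37°C. Day-7 p24 Gag was read by chemiluminescent immunoassay; EC50 vs drug-free control; triplicate.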

[7] = tested on: Human immunodeficiency virus 1; assay: Antiviral activity against HIV1 NL4-3 harboring L10F/D30N/K45I/A71V/T74S amino acid substitution in protease encoding region infected in human MT4 cells assessed as inhibition of p24 Gag protein production selected at 5 uM of nelfinavir by ELISA; type: functional, organism-based; conditions: Human immunodeficiency virus 1, NL4-3, MT4
Outline: as §3, with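 “HIV-1NL4-3 (500 TCID50s) was passaged in MT-4 cells, starting at 0.01–0.03 µM PI and raising the drug generally two- to threefold as virus propagated. Cell-free” for “Cell-free”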

[8] = tested on: Human immunodeficiency virus 1; assay: Antiviral activity against HIV1 NL4-3 harboring L23I/K43I/M46I/I50L/G51A/A71V amino acid substitution in protease encoding region infected in human MT4 cells assessed as inhibition of p24 Gag protein production selected at 1 uM of atazanavir by ELISA; type: functional, organism-based; conditions: Human immunodeficiency virus 1, NL4-3, MT4
Outline: as §3, with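 “HIV-1NL4-3 (500 TCID50s) was passaged in MT-4 cells, starting at 0.01–0.03 µM PI and raising the drug generally two- to threefold as virus propagated. Cell-free” for “Cell-free”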

[9] = tested on: Human immunodeficiency virus 1; assay: Antiviral activity against HIV1 NL4-3 harboring L10I/G48V/I54V/L90M amino acid substitution in protease encoding region infected in human MT4 cells assessed as inhibition of p24 Gag protein production selected at 5 uM of saquinavir by ELISA; type: functional, organism-based; conditions: Human immunodeficiency virus 1, NL4-3, MT4
Outline: as §3, with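 “HIV-1NL4-3 (500 TCID50s) was passaged in MT-4 cells, starting at 0.01–0.03 µM PI and raising the drug generally two- to threefold as virus propagated. Cell-free” for “Cell-free”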

[10] = tested on: Human immunodeficiency virus 1; assay: Antiviral activity against HIV1 NL4-3 harboring L10F/L33F/M46I/I47V/Q58E/V82I/I84V/I85V amino acid substitution in protease encoding region infected in human MT4 cells assessed as inhibition of p24 Gag protein production selected at 5 uM of GRL-02031 by ELISA; type: functional, organism-based; conditions: Human immunodeficiency virus 1, NL4-3, MT4; outline: as §3
[11] = tested on: Human immunodeficiency virus 1; assay: Antiviral activity against HIV1 C harboring L10I/I15V/K20R/L24I/M36I/M46L/I54V/I62V/L63P/K70Q/V82A/L89M in protease encoding region infected in human PHA-PBC assessed as inhibition of p24 Gag protein production by ELISA; type: functional, organism-based; conditions: Human immunodeficiency virus 1, C; outline: as §1
[12] = tested on: Human immunodeficiency virus 1; assay: Antiviral activity against HIV1 NL4-3 harboring L10F/L24I/M46I/L63P/A71V/G73S/V82T amino acid substitution in protease encoding region infected in human MT4 cells assessed as inhibition of p24 Gag protein production selected at 5 uM of indinavir by ELISA; type: functional, organism-based; conditions: Human immunodeficiency virus 1, NL4-3, MT4
Outline: as §3, with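 “HIV-1NL4-3 (500 TCID50s) was passaged in MT-4 cells, starting at 0.01–0.03 µM PI and raising the drug generally two- to threefold as virus propagated. Cell-free” for “Cell-free”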

[13] = tested on: Human immunodeficiency virus 1; assay: Ratio of EC50 for HIV1 NL4-3 harboring L23I/K43I/M46I/I50L/G51A/A71V amino acid substitution in protease encoding region to EC50 for HIV1 NL4-3; type: functional; outline: as §2
[14] = tested on: Human immunodeficiency virus 1; assay: Ratio of EC50 for HIV1 B harboring L10I/I15V/E35D/N37E/K45R/I54V/L63P/A71V/V82T/L90M/I93L/C95F in protease encoding region to EC50 for HIV1 ERS104pre; type: functional
[15] = tested on: Human immunodeficiency virus 1; assay: Ratio of EC50 for HIV1 NL4-3 harboring M46I/V82F/I84V amino acid substitution in protease encoding region to EC50 for HIV1 NL4-3; type: functional; outline: as §2
[16] = tested on: Human immunodeficiency virus 1; assay: Antiviral activity against HIV1 ERS104pre infected in human PHA-PBC assessed as inhibition of p24 Gag protein production by ELISA; type: functional, organism-based; conditions: Human immunodeficiency virus 1, ERS104pre
Outline: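 Phytohemagglutinin-stimulated PBMs (10^6/ml) infected with 50 TCID50s of each primary isolate, cultured with or without drug in 10-fold serial dilutions. On day 7, supernatant p24 Gag was measured by automated chemiluminescent enzyme immunoassay. Triplicate.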

[17] = tested on: Human immunodeficiency virus 1; assay: Ratio of EC50 for HIV1 NL4-3 harboring L10F/M46I/I47V/V82I/I85V mutation in protease encoding region infected in human […] cells to EC50 for HIV1 NL4-3 infected in human MT4 cells; type: functional
[18] = tested on: Human immunodeficiency virus 1; assay: Ratio of EC50 for nelfinavir to compound against HIV1 NL4-3 harboring D30N mutation in protease encoding region infected in human […] cells; type: functional
[19] = tested on: Human immunodeficiency virus 1; assay: Ratio of EC50 for saquinavir to compound against HIV1 NL4-3 harboring L90M mutation in protease encoding region infected in human […] cells; type: functional
[20] = tested on: Human immunodeficiency virus 1; assay: Ratio of EC50 for HIV1 NL4-3 harboring L10F mutation in protease encoding region infected in human […] cells to EC50 for HIV1 NL4-3 infected in human MT4 cells; type: functional

Structure (SMILES) | EC50 [1] [nM] | Ratio EC50 [2] | EC50 [3] [nM] | EC50 [4] [nM] | EC50 [5] [nM] | EC50 [6] [nM] | EC50 [7] [nM] | EC50 [8] [nM] | EC50 [9] [nM] | EC50 [10] [nM] | EC50 [11] [nM] | EC50 [12] [nM] | Ratio EC50 [13] | Ratio EC50 [14] | Ratio EC50 [15] | EC50 [16] [nM] | Ratio EC50 [17] | Ratio EC50 [18] | Ratio EC50 [19] | Ratio EC50 [20]
CC(C)CN(C[C@@H](O)[C@H](Cc1ccccc1)NC(=O)O[C@H]1CCOC1)S(=O)(=O)c1ccc(N)cc1 | 400 | 8 | 310 | 33 | 15 | 320 | 78 | 180 | 210 | 210 | 220 | 260 | 6 | 12 | 15 | – | – | – | – | –
COc1ccc(S(=O)(=O)N(C[C@@H]2CCC(=O)N2)C[C@@H](O)[C@H](Cc2ccccc2)NC(=O)O[C@@H]2C[C@@H]3CCO[C@@H]3C2)cc1 | 41 | >43 | 29 | 28 | 26 | 38 | 36 | 33 | 140 | > 1000 | 27 | 47 | 1 | 1 | 3 | 27 | >43 | 5.6 | 1 | 1.6
CC(C)(C)NC(=O)[C@@H]1CN(Cc2cccnc2)CCN1C[C@@H](O)C[C@@H](Cc1ccccc1)C(=O)N[C@H]1c2ccccc2C[C@H]1O.O | > 1000 | 3 | > 1000 | 44 | 19 | > 1000 | 270 | 330 | > 1000 | 44 | > 1000 | > 1000 | 24 | >48 | 21 | – | – | – | – | –
Cc1c(O)cccc1C(=O)N[C@@H](CSc1ccccc1)[C@H](O)CN1C[C@H]2CCCC[C@H]2C[C@H]1C(=O)NC(C)(C)C | > 1000 | 1 | > 1000 | 23 | 23 | 510 | > 1000 | 210 | 320 | 11 | 360 | 650 | 12 | >63 | 13 | 16 | – | – | – | –
CC(C)(C)NC(=O)[C@@H]1C[C@@H]2CCCC[C@@H]2CN1C[C@@H](O)[C@H](Cc1ccccc1)NC(=O)[C@H](CC(N)=O)NC(=O)c1ccc2ccccc2n1 | – | 1 | 300 | 14 | 4 | 33 | 28 | 34 | > 1000 | 8 | – | 22 | 4 | 33 | 1 | 9 | – | – | – | –
